Results published in ChEMBL document CHEMBL1641576, “Development of a new class of benzoylpyrrole-based PPARα/γ activators” (Bioorg Med Chem Lett, 2011).
Calls of active or inactive are those of the source. No cut-off for these calls is given here.

What was measured:
[1] = tested on: Mus musculus; assay: Toxicity in db/db mouse assessed as increase of body weight at 41 mg/kg administered with chow diet ad for 14 days; assay type: organism-based; parameters: dose 41 mg/kg; conditions: in vivo, po, 336 h
Method in brief: (§1)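 […] male db/db mice were randomised into four groups and dosed for 14 days through drug admixed in rodent chow; controls received plain chow. Blood glucose, body weight and food intake were monitored. Values are means of 6 animals/group, compared with vehicle by Dunnett's or Student's test.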

[2] = tested on: Mus musculus; assay: Toxicity in db/db mouse assessed as effect on food intake at 41 mg/kg administered with chow diet ad for 14 days; assay type: organism-based; parameters: dose 41 mg/kg; conditions: in vivo, po, 336 h; method in brief: as §1
[3] = tested on: Mus musculus; assay: Antidiabetic activity in db/db mouse assessed as reduction of blood glucose level at 41 mg/kg administered with chow diet ad for 14 days; assay type: functional, organism-based; parameters: dose 41 mg/kg; method in brief: as §1
[4] = target: T1, Peroxisome proliferator-activated receptor alpha (Homo sapiens) (UniProt Q07869); assay: Agonist activity at human PPARalpha ligand binding domain expressed in COS-1 cells co-transfected with Gal4 at 10 uM by luciferase reporter gene assay relative to control; assay type: cell-based
T1 sequence (whole entry): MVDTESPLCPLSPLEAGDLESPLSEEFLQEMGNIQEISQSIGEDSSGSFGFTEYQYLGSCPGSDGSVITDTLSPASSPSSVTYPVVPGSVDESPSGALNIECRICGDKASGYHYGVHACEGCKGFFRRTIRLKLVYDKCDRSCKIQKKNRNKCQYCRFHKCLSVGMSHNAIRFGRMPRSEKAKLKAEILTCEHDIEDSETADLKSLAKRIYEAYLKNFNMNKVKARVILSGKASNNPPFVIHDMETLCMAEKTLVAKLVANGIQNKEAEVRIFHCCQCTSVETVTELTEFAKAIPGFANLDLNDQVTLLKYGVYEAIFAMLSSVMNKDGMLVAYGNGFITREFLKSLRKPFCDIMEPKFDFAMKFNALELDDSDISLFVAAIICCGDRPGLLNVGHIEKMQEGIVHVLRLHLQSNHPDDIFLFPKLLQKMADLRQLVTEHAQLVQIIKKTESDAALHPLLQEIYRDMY
Method in brief: (§2)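 COS-1 cells were seeded at 5 × 10⁴ cells/well and grown about 24 h at 37 °C under 5% CO₂ in DMEM with 10% charcoal-treated FCS. They were lipofected with a GAL4–PPAR ligand-binding-domain fusion plasmid plus a GAL4-responsive luciferase reporter. Medium was replaced at 4 h with medium containing compound; no-drug controls received 0.1% DMSO final. Cells were lysed after 24 h and luciferase was read. Results are reported as fold induction and EC50.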

[5] = organism: Homo sapiens; assay: Selectivity ratio, ratio of EC50 for human PPARalpha ligand binding domain to EC50 for human PPARgamma ligand binding domain
[6] = target: T1, Peroxisome proliferator-activated receptor alpha (Homo sapiens); assay: Agonist activity at human PPARalpha ligand binding domain expressed in COS-1 cells co-transfected with Gal4 by luciferase reporter gene assay relative to fenofibric acid; assay type: cell-based
[7] = target: T2, Peroxisome proliferator-activated receptor gamma (Homo sapiens, UniProt P37231); assay: Agonist activity at human PPARgamma ligand binding domain expressed in COS-1 cells co-transfected with Gal4 by luciferase reporter gene assay; assay type: cell-based
T2 sequence (P37231 whole entry): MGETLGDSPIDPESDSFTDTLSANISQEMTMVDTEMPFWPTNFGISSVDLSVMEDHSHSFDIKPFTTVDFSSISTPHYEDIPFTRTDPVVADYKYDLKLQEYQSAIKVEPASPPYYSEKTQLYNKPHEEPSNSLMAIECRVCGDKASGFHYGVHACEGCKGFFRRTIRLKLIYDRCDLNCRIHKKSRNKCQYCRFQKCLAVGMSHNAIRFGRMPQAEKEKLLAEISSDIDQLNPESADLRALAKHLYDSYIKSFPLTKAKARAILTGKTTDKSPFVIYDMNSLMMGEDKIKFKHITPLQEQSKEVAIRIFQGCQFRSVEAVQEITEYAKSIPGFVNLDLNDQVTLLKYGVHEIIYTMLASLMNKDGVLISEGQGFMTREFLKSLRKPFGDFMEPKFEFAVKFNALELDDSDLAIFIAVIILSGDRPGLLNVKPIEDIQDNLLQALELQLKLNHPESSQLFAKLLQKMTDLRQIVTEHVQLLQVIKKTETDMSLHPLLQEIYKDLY

[8] = target: T3, Peroxisome proliferator-activated receptor alpha (Homo sapiens, UniProt Q07869); assay: Agonist activity at human PPARalpha ligand binding domain expressed in COS-1 cells co-transfected with Gal4 by luciferase reporter gene assay; assay type: cell-based; method in brief: as §2
T3 sequence (Q07869 whole entry): T1 sequence (whole entry)

[9] = target: T4, Peroxisome proliferator-activated receptor gamma (Homo sapiens) (UniProt P37231); assay: Agonist activity at human PPARgamma ligand binding domain expressed in COS-1 cells co-transfected with Gal4 by luciferase reporter gene assay relative to pioglitazone; assay type: cell-based
T4 sequence (whole entry): T2 sequence (P37231 whole entry)

[10] = target: T5, Peroxisome proliferator-activated receptor alpha (Mus musculus, UniProt P23204); assay: Agonist activity at mouse PPARalpha ligand binding domain expressed in COS-1 cells co-transfected with Gal4 by luciferase reporter gene assay; assay type: cell-based; method in brief: as §2
T5 sequence (P23204 whole entry): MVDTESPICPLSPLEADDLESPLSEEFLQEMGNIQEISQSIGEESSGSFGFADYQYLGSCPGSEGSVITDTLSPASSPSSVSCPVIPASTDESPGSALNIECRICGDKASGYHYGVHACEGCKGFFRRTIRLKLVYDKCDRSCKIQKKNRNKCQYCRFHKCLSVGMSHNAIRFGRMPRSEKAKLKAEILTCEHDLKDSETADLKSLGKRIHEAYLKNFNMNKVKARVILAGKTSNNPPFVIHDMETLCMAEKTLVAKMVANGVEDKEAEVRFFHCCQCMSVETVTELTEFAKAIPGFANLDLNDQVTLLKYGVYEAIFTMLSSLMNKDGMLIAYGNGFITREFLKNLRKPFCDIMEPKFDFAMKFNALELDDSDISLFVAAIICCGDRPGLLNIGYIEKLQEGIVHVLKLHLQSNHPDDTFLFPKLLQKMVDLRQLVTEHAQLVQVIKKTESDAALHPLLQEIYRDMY

[11] = Cmax in rat at 10 mg/kg, po; assay type: ADME, organism-based; parameters: dose 10 mg/kg, route oral; conditions: in vivo
Method in brief: (§3)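 Single oral dose of the sodium salt given to rats. Plasma profile used to derive AUC, Cmax, Tmax and bioavailability.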

[12] = tested on: Mus musculus; assay: Toxicity in db/db mouse assessed as increase of body weight at 15 mg/kg administered with chow diet ad for 14 days; assay type: organism-based; parameters: dose 15 mg/kg; conditions: in vivo, po, 336 h; method in brief: as §1
[13] = tested on: Mus musculus; assay: Toxicity in db/db mouse assessed as effect on food intake at 141 mg/kg administered with chow diet ad for 14 days; assay type: organism-based; parameters: dose 141 mg/kg; conditions: in vivo, po, 336 h; method in brief: as §1
[14] = Volume of distribution at steady state in rat at 1 mg/kg, iv; assay type: ADME, organism-based; parameters: dose 1 mg/kg, route intravenous; conditions: in vivo, read-out: Vdss
Method in brief: (§4)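 Single intravenous dose of the sodium salt given to rats. Plasma concentrations followed to derive AUC, half-life, plasma clearance and steady-state distribution volume.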

[15] = AUC in rat at 1 mg/kg, iv; assay type: ADME, organism-based; parameters: dose 1 mg/kg, route intravenous; conditions: plasma; method in brief: as §4
[16] = Tmax in rat at 10 mg/kg, po; assay type: ADME, organism-based; parameters: dose 10 mg/kg, route oral; conditions: in vivo; method in brief: as §3
[17] = Clearance in rat at 1 mg/kg, iv; assay type: ADME, organism-based; parameters: dose 1 mg/kg, route intravenous; conditions: in vivo; method in brief: as §4
[18] = AUC in rat at 10 mg/kg, po; assay type: ADME, organism-based; parameters: dose 10 mg/kg, route oral; conditions: plasma; method in brief: as §3
[19] = Oral bioavailability in rat at 10 mg/kg; assay type: ADME, organism-based; conditions: in vivo; method in brief: as §3
[20] = Half life in rat at 1 mg/kg, iv; assay type: ADME, organism-based; parameters: dose 1 mg/kg, route intravenous; conditions: in vivo; method in brief: as §4
[21] = tested on: Mus musculus; assay: Toxicity in db/db mouse assessed as increase of body weight at 141 mg/kg administered with chow diet ad for 14 days; assay type: organism-based; parameters: dose 141 mg/kg; conditions: in vivo, po, 336 h; method in brief: as §1
[22] = tested on: Mus musculus; assay: Toxicity in db/db mouse assessed as effect on food intake at 15 mg/kg administered with chow diet ad for 14 days; assay type: organism-based; parameters: dose 15 mg/kg; conditions: in vivo, po, 336 h; method in brief: as §1
[23] = tested on: Mus musculus; assay: Antidiabetic activity in db/db mouse assessed as reduction of blood glucose level at 141 mg/kg administered with chow diet ad for 14 days; assay type: functional, organism-based; parameters: dose 141 mg/kg; method in brief: as §1
[24] = target: T6, Peroxisome proliferator-activated receptor alpha (Mus musculus) (UniProt P23204); assay: Agonist activity at mouse PPARalpha ligand binding domain expressed in COS-1 cells co-transfected with Gal4 by luciferase reporter gene assay relative to fenofibric acid; assay type: cell-based
T6 sequence (whole entry): T5 sequence (P23204 whole entry)

## CCc1ccc(CCOc2ccc(CC3SC(=O)NC3=O)cc2)nc1 (stereo unspecified) [PIOGLITAZONE]
[1]
  Activity: Toxic
[2]
  Activity: Toxic
[3]
  Activity: Active

## COc1ccc(C(=O)c2cccn2C/C=C/c2cccc(CC(=O)O)c2)cc1
[4]
  fold change (FC): 1.6
[5]
  Ratio EC50: 11
[6]
  Emax: 43%
[7]
  EC50: 2 µM
[8]
  EC50: 21 µM
[9]
  Emax: 37%

## COc1ccc(C(=O)c2cccn2C/C=C/c2ccc(OCC(=O)O)cc2)cc1
[4]
  fold change (FC): 3.5

## Cc1ccc(C(=O)c2cccn2C/C=C/c2cccc(OCC(=O)O)c2)cc1 [listing 1 of 2 here]
[7]
  EC50: 1.2 µM
[10]
  EC50: 4.9 µM
[8]
  EC50: 1.8 µM

## COc1ccc(C(=O)c2cccn2C/C=C/c2cccc(OCC(=O)O)c2)cc1
[4]
  fold change (FC): 5.8
[5]
  Ratio EC50: 1.9
[6]
  Emax: 42%
[7]
  EC50: 1.9 µM
[8]
  EC50: 3.7 µM
[9]
  Emax: 16%

## COc1cccc(C(=O)c2cccn2C/C=C/c2cccc(OCC(=O)O)c2)c1
[4]
  fold change (FC): 1.4

## CC(C)(Oc1ccc(C(=O)c2ccc(Cl)cc2)cc1)C(=O)O [FENOFIBRIC ACID]
[4]
  fold change (FC): 5.6
[8]
  EC50: 12 µM

## COc1ccccc1C(=O)c1cccn1C/C=C/c1cccc(OCC(=O)O)c1
[4]
  fold change (FC): 0.9

## COc1ccc(C(=O)c2cccn2C/C=C/c2ccc(CC(=O)O)cc2)cc1
[4]
  fold change (FC): 0.8

## COc1ccc(C(=O)c2cc(C)cn2C/C=C/c2ccc(Cl)cc2C(=O)NS(C)(=O)=O)cc1
[4]
  fold change (FC): 0.9
[5]
  Ratio EC50: > 7.5
[7]
  EC50: 12 µM
[8]
  EC50: > 90 µM
[9]
  Emax: 19%

## COc1ccc(C(=O)c2cccn2C/C=C/c2ccccc2CC(=O)O)cc1
[4]
  fold change (FC): 1

## Cc1ccc(C(=O)c2cccn2C/C=C/c2cccc(OCC(=O)[O-])c2)cc1.[Na+]
[11]
  Cmax: 4300 ng/mL
[12]
  Activity: Non-toxic
[13]
  Activity: Non-toxic
[14]
  Vd: 0.3 L/kg
[15]
  AUC: 14000 ng·h/mL
[16]
  Tmax: 4 h
[17]
  clearance: 1.2 mL/min/kg
[18]
  AUC: 59000 ng·h/mL
[19]
  bioavailability: 42%
[20]
  half-life: 3.2 h
[21]
  Activity: Non-toxic
[22]
  Activity: Non-toxic

## Cc1ccccc1C(=O)c1cccn1C/C=C/c1cccc(OCC(=O)O)c1
[4]
  fold change (FC): 1.1

## Cc1ccc(C(=O)c2cccn2C/C=C/c2cccc(OCC(=O)O)c2)cc1 [listing 2 of 2 here]
[4]
  fold change (FC): 5.2
[5]
  Ratio EC50: 1.5
[6]
  Emax: 37%
[23]
  Activity: Active
[9]
  Emax: 17%
[24]
  Emax: 25%

## Cc1cccc(C(=O)c2cccn2C/C=C/c2cccc(OCC(=O)O)c2)c1
[4]
  fold change (FC): 1.9

## COc1ccc(C(=O)c2cccn2C/C=C/c2ccccc2OCC(=O)O)cc1
[4]
  fold change (FC): 0.8
